Tests used:
PASK = PASK (Homo sapiens, UniProt Q96RG2); assay: In vitro protein kinase activity assay, purified PASK; format: biochemical; conditions: 100μM
Outline: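 Purified PASK kinase activity measured with vehicle or test compound at the indicated concentrations. Activity is expressed as percent of vehicle-treated activity.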

50 other protein kinases = assay: In vitro specificity panel of 50 other protein kinases; format: biochemical, human; conditions: 100μM
SREBP = assay: SRE-driven luciferase; format: cell-based, human; conditions: for concentrations giving a significant reduction in SREBP activity: HepG2, SRE-Luc, 100nM insulin 6 h; for effects on cell morphology or growth rate: HepG2 cells, concentrations of the SRE-Luc experiment
Outline: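 Transfection of HepG2 cells used Lipofectamine LTX, with pSRE-Luc plus CMV-driven Renilla luciferase. Cells were serum-starved overnight with vehicle or graded concentrations of test compound, then stimulated with 100 nM insulin for 6 h. Firefly and Renilla luciferase were read by dual-reporter assay. Data were normalised to vehicle-treated samples; n=3, mean ± SD.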

[1] = test system: Akt and S6K phosphorylation; assay: Immunoblot of Akt and S6K phosphorylation in response to insulin in HepG2 cells; format: cell-based, human
Outline: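 HepG2 cells received vehicle or graded concentrations of test compound, then 100 nM insulin for 6 h. Cell lysates were immunoblotted for phosphorylation state and abundance of Akt and S6K.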

SREBP-1c maturation = assay: Immunoblot of precursor and mature SREBP-1c in HepG2 cells; format: cell-based, human
Outline: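 HepG2 cells expressing GFP or 3xFlag-tagged precursor SREBP-1a or SREBP-1c were treated with test compound (30 and 50 μM), then 100 nM insulin for 6 h. Whole-cell lysate and nuclear extract were immunoblotted for precursor and mature SREBP-1c, and the mature:precursor ratio was determined.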

HepG2 cells = assay: 14C-acetate incorporation into lipid; format: cell-based, human; conditions: 10 μM, HepG2, 14C-acetate
Outline: (§1)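 HepG2 cells or rat primary hepatocytes were pre-treated overnight in serum-free medium with vehicle or 10 μM test compound. They then got fresh medium with vehicle or […] test compound plus 100 nM insulin for 6 h, labelled with 10 μCi/ml [1-14C]-acetate for the last 4 h. Lysis was in 0.5% Triton X-100, lipids were extracted with chloroform:methanol 2:1, and the organic phase was scintillation-counted. Counts were normalised to lysate protein; n=3, mean ± SD.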

Rat primary hepatocytes [2] = assay: qRT-PCR of SREBP-1c target genes in insulin-stimulated rat primary hepatocytes; format: cell-based
Outline: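 Rat primary hepatocytes were isolated, plated, and pre-treated 16 h with DMSO or test compound, then stimulated with insulin or vehicle over a 12 h time course. FASN, GCK and SREBP-1c mRNAs were measured by qRT-PCR, normalised to r36B4, with the vehicle-treated unstimulated group set as 1; n=3, mean ± SEM.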

Rat primary hepatocytes [3] = assay: 14C-acetate incorporation into lipids in rat primary hepatocytes; format: cell-based
Outline: as §1

[4] = test system: high-fructose diet (HFrD) fed rats; assay: High-fructose diet Sprague-Dawley rats, oral dosing once/day for one week; format: in vivo
casein kinase 2α = assay: In vitro protein kinase activity assay, casein kinase 2α; format: biochemical, human; conditions: PASK vs casein kinase 2α2
[5] = test system: SREBP-1 maturation in liver; assay: High-fat and high-fructose diet rats, liver SREBP-1 maturation immunoblot; format: in vivo, rat; conditions: 10, 30 and 100 mg/kg; treated for the last 3 weeks of 18 weeks diet
Outline: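 Rats were fed a high-fat plus high-fructose diet for 18 weeks and dosed once daily by oral gavage with vehicle or test compound over the final 3 weeks. Vehicle was 0.5% methylcellulose, 0.025% Tween-80 in water, with compound ground to a suspension. Animals were fasted 24 h and refed 12 h. Whole liver lysate and nuclear extract were immunoblotted for precursor and mature SREBP-1 plus control proteins.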

HFrD-fed rats = assay: High-fructose diet Sprague-Dawley rats, oral dosing once/day for 90 days; format: in vivo, rat
[6] = In vivo pharmacologic and pharmacokinetic properties
adipose tissue = conditions: accompanied by decreased expression of SREBP-1; ref Pereira et al., 2013; cited from earlier work

Sequence of PASK (Q96RG2 whole entry): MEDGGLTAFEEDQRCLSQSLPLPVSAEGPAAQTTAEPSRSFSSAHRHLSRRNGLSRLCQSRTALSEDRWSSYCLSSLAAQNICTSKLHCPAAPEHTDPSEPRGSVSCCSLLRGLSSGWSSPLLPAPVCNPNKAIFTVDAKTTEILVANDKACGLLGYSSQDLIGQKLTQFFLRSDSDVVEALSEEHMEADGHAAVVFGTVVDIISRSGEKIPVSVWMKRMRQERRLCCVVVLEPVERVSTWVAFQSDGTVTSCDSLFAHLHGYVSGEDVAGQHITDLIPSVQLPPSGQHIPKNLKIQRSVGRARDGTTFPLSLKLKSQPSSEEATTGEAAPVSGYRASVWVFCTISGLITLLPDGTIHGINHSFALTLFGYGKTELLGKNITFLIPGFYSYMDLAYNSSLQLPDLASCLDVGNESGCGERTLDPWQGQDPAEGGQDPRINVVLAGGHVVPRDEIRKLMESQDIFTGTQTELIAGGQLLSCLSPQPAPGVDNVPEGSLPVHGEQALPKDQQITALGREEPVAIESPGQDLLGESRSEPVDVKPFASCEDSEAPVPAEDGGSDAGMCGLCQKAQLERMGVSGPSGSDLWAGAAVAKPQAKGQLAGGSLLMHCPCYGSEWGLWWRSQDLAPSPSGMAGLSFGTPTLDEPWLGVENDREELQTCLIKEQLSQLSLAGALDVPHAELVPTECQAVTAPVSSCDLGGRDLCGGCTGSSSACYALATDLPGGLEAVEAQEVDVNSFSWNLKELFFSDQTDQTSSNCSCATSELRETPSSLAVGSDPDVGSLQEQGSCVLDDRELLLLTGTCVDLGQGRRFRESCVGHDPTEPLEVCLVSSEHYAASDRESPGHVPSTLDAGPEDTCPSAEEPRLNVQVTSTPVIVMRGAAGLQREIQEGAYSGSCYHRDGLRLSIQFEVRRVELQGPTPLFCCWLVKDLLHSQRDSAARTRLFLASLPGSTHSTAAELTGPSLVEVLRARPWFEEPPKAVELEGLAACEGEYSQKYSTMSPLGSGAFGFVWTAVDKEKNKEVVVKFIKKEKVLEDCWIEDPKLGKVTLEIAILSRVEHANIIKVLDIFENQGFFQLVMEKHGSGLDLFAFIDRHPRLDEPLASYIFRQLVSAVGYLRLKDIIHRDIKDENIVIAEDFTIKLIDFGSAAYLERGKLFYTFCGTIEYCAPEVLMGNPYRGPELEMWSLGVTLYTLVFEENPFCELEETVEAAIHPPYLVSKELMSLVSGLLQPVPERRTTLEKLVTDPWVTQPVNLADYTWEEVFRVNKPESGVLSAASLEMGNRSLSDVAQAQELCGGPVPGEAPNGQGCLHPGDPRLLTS

C[C@H]1CCCN1c1nc2cc(C(=O)O)ccc2nc1-c1ccc(F)cc1 [BioE-1197]
PASK activity at extremely high concentration (PASK): essentially completely inactivated
activity of the majority of the 50 kinases (50 other protein kinases): either unaffected or only modestly inhibited
number of other kinases substantially inhibited (50 other protein kinases; of 50 kinases other than PASK): 8
concentrations giving a significant reduction in SREBP activity (SREBP): > 3 µM
effects on cell morphology or growth rate (SREBP): without any observable effects
phosphorylation of Akt or S6K in response to insulin [1]: neither compound impaired
suppression of SREBP-1c maturation compared with BioE-1428 (SREBP-1c maturation; quantified over five independent experiments): significantly more efficacious
decrease in 14C incorporation into lipids (HepG2 cells): ~ 60%
mRNA encoding SREBP-1c (Rat primary hepatocytes [2]; basal and insulin-stimulated conditions): significant decrease
insulin-induced increase in FASN and GCK mRNAs (Rat primary hepatocytes [2]; pre-treated 16 h, insulin over 12 h timecourse): either blunted or abolished
insulin-induced increase in lipogenesis (14C-acetate incorporation into lipids) (Rat primary hepatocytes [3]): completely abolished
hepatic expression of the gene encoding HMG-CoA reductase ([4]; oral once/day, one week): significantly decreased

CC(C)N(C)c1nc2cc(C(=O)O)ccc2nc1-c1ccc(F)cc1 [BioE-1115]
fold more potent as an inhibitor of PASK than of casein kinase 2α2 (casein kinase 2α): roughly 2500 fold
concentrations giving a significant reduction in SREBP activity (SREBP): above 10 μM
effects on cell morphology or growth rate (SREBP): without any observable effects
phosphorylation of Akt or S6K in response to insulin [1]: neither compound impaired
SREBP-1c maturation (mature:precursor SREBP-1c ratio) (SREBP-1c maturation; 30 and 50μM): suppressed
hepatic expression of SREBP-1c target genes ([4]; 1 or 3 mg/kg oral once/day, one week): no difference from vehicle-treated rats
hepatic expression of Gpat1, Fasn and all other SREBP-1c target genes analyzed ([4]; 10, 30 and 100 mg/kg oral once/day, one week): dose-dependent suppression
HOMA-IR ([4]; calculated measure of insulin resistance): decreased in a dose-dependent manner
hepatic SREBP-1c and SREBP-1a mRNA ([4]; highest doses): modestly decreased
body weight ([4]; oral once/day, one week): Neither dose of BioE-1115 caused a significant change
hepatic TAG ([4]; oral once/day, one week): decrease
hepatic expression of HMG-CoA synthase 1 and SREBP-2 ([4]; oral once/day, one week): induced in a dose-dependent manner
liver weight ([4]; oral once/day, one week): Neither dose of BioE-1115 caused a significant change
serum TAG ([4]; oral once/day, one week): decreased in a dose-dependent manner
serum cholesterol ([4]; oral once/day, one week): basically unaffected
serum glucose ([4]; oral once/day, one week): significant decrease
serum insulin levels ([4]; oral once/day, one week): slightly lower
SREBP-1 maturation in liver [5]: suppressed
hepatic Fasn and Acc1 expression (HFrD-fed rats; 3 mg/kg, 90 days): significantly suppressed
hepatic Fasn and Acc1 expression (HFrD-fed rats; 10, 30 and 100 mg/kg, 90 days): restored to that in normal chow fed animals
serum glucose levels as measured by glycated hemoglobin (HbA1c) (HFrD-fed rats; 90-day study): decreased
expression of SREBP-1c or its target genes in abdominal fat (HFrD-fed rats; 90 days): no significant differences
expression of SREBP-1c or its target genes in gastrocnemius muscle (HFrD-fed rats; 90 days): no significant differences
body weight (HFrD-fed rats; after 51 days of dosing): no drug-dependent difference
body weight (HFrD-fed rats; after 90 days of dosing): no drug-dependent difference
serum triglycerides (HFrD-fed rats; after 90 days of treatment): significant dose-responsive decrease
overt toxicity upon extended treatment (HFrD-fed rats; doses 10–30 fold higher than those required for significant effects on lipogenic gene expression and serum triglycerides): no overt toxicity
serum triglycerides (HFrD-fed rats; interim timepoint of 45 days): significant dose-responsive decrease
in vivo pharmacologic and pharmacokinetic properties relative to BioE-1197 [6]: more favorable

CO[C@H]1C[C@@H]2CC[C@@H](C)[C@@](O)(O2)C(=O)C(=O)N2CCCC[C@H]2C(=O)O[C@H]([C@H](C)C[C@@H]2CC[C@@H](O)[C@H](OC)C2)CC(=O)[C@H](C)/C=C(\C)[C@@H](O)[C@@H](OC)C(=O)[C@H](C)C[C@H](C)/C=C/C=C/C=C/1C [rapamycin]
lipogenesis in adipose tissue (adipose tissue): decreased lipogenesis
